Assay results pooled from the literature.
Protocols differ between the studies behind these lines.
Target: LIM domain kinase 1 (LIMK1, Homo sapiens, UniProt P53667)

SMILES	test	setting	endpoint	result
CO[C@@H]1[C@H](N(C)C(=O)c2ccccc2)C[C@H]2O[C@]1(C)n1c3ccccc3c3c4c(c5c6ccccc6n2c5c31)C(=O)NC4	enzyme activity, inhibitor	1 µM	inhibition	12%
C[C@H]1CC[C@H](n2c3cnccc3c3cnc(Nc4ccc5c(n4)CCN(C(=O)CO)C5)nc32)CC1	binding, competition with immobilised ligand	1 µM	remaining binding	98%
C1=C/COCc2cc(ccc2OCCN2CCCC2)Nc2nccc(n2)-c2cccc(c2)COC/1	binding	0.1 µM	remaining binding	82%
C#Cc1cc(-c2cc(Nc3nc(N[C@@H](C)c4ccc(F)cn4)ncc3Cl)n[nH]2)ccc1C=O	enzyme activity, inhibitor	0.2 µM	inhibition	24.2%
C=CC(=O)N1CCC[C@@H](n2nc(-c3ccc(Oc4ccccc4)cc3)c3c(N)ncnc32)C1	enzyme activity, inhibitor	1 µM	inhibition	76%
CCCCC(=O)Nc1ccc(-c2ccc3ncn(CCC)c(=O)c3c2)cn1	binding, competition with immobilised ligand	0.5 µM	remaining binding	96%
CC(C)S(=O)(=O)c1ccc2nccc(Nc3ccc4sc(C5CCCC5)nc4c3)c2c1	enzyme activity, inhibitor	1 µM	activity vs control	82%
CN1CCN(C(=O)c2ccc(NC(=O)Nc3ccc(N(C)c4ccnc(Nc5ccc(CS(C)(=O)=O)cc5)n4)cc3)cc2)CC1	binding, competition with immobilised ligand	1 µM	remaining binding	61%
